Data from ChEMBL document CHEMBL1135710, “Novel mycophenolic adenine bis(phosphonate) analogues as potential differentiation agents against human leukemia” (J Med Chem, 2002).
The source made the active and inactive calls. No cut-off for these calls is given here.

Legend:
K562 [1] = assay: Concentration of the Antiproliferative compound required for the 50% inhibition of Growth against K562 cells; type: functional, cell-based; conditions: Homo sapiens
[2] = target: T1, Inosine-5'-monophosphate dehydrogenase 1 (Homo sapiens, UniProt P20839); assay: Inhibitory activity against human Inosine-5'-monophosphate dehydrogenase 1 (IMPDH type I)
How it was run: (§1)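 Human IMPDH isoforms type I and type II assayed separately. Substrate, cofactor and inhibitor were premixed, and the reaction was started by adding enzyme. Values are reported as Ki.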
Target sequence in this assay (P20839 whole entry, canonical isoform): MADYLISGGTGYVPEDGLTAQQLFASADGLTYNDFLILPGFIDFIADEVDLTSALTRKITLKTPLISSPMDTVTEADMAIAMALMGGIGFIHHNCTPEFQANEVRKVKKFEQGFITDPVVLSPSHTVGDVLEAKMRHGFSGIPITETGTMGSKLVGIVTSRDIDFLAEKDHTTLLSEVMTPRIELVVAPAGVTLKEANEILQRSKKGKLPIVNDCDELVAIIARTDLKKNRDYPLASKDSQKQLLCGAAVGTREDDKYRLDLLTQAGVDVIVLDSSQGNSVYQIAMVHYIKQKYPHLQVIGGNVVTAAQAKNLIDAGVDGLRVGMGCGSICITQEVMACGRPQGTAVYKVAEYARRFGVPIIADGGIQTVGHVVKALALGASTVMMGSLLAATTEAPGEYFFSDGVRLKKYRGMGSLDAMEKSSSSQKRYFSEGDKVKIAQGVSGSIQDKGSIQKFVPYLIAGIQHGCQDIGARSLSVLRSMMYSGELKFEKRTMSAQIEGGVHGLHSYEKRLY

K562 [3] = assay: Compound effect on differentiation of K562 cells, % of benzidine positive cells at 10 uM; type: functional, Homo sapiens
K562 [4] = assay: Compound effect on differentiation of K562 cells, % of benzidine positive cells at 1.0 uM; type: functional, Homo sapiens
[5] = target: T2, Inosine-5'-monophosphate dehydrogenase 2 (Homo sapiens, UniProt P12268); assay: Inhibitory activity against human Inosine-5'-monophosphate dehydrogenase 2 (IMPDH type II)
K562 [6] = assay: Compound effect on differentiation of K562 cells, % of benzidine positive cells at 100 uM; type: functional, Homo sapiens
[7] = target: T2, Inosine-5'-monophosphate dehydrogenase 2; assay: Inhibitory activity against human Inosine-5'-monophosphate dehydrogenase 2 (IMPDH type II);NA is not active; how it was run: as §1
[8] = target: T1, Inosine-5'-monophosphate dehydrogenase 1; assay: Inhibitory activity against human Inosine-5'-monophosphate dehydrogenase 1 (IMPDH type I);NA is not active; how it was run: as §1
Target sequence in this assay (P20839 2-514 limits assumed): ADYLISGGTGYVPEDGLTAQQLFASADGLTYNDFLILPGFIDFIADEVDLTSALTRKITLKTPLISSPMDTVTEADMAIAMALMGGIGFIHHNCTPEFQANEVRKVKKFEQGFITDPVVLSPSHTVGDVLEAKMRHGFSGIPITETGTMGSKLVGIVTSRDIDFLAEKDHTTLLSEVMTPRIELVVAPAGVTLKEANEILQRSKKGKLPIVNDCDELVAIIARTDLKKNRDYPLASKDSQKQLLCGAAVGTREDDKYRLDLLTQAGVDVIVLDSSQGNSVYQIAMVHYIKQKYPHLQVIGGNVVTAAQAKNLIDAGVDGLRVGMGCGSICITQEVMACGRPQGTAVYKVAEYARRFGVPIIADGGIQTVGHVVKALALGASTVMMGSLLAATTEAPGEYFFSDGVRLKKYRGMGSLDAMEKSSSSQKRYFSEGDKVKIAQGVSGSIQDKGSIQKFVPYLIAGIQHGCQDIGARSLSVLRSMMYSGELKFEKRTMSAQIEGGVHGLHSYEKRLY

K562 [9] = assay: Compound effect on differentiation of K562 cells, % of benzidine positive cells at 1.6 uM; type: functional, Homo sapiens
K562 [10] = assay: Compound effect on differentiation of K562 cells, % of benzidine positive cells at 14.3 uM; type: functional, Homo sapiens
K562 [11] = assay: Compound effect on differentiation of K562 cells, % of benzidine positive cells at 15 uM; type: functional, Homo sapiens
K562 [12] = assay: Compound effect on differentiation of K562 cells, % of benzidine positive cells at 14 uM; type: functional, Homo sapiens
K562 [13] = assay: Compound effect on differentiation of K562 cells, % of benzidine positive cells at 20 uM; type: functional, Homo sapiens
K562 [14] = assay: Antiproliferative activity against K562 cells; type: functional, cell-based, Homo sapiens
K562 [15] = assay: Compound effect on differentiation of K562 cells, % of benzidine positive cells at 1.5 uM; type: functional, Homo sapiens
[16] = target: T1, Inosine-5'-monophosphate dehydrogenase 1; assay: Inhibitory activity against human Inosine-5'-monophosphate dehydrogenase 1 (IMPDH type I); NA is not active; how it was run: as §1
Target sequence in this assay (P20839 2-514 limits assumed): as above

[17] = target: T2, Inosine-5'-monophosphate dehydrogenase 2; assay: Inhibitory activity against human Inosine-5'-monophosphate dehydrogenase 2 (IMPDH type II); NA is not active; how it was run: as §1

Row | IC50 (K562 [1]) | Ki [2] | Ki [5] | Structure (SMILES) | Effect (K562 [4]) | also measured
1 | 1.5 µM | 0.33 µM | 0.29 µM | COc1c(C)c2c(c(O)c1C/C=C(/C)CCCOP(=O)(O)CP(=O)(O)OC[C@@H]1OC(n3cnc4c(N)ncnc43)[C@@H](O)[C@H]1O)C(=O)OC2 (stereo partly specified) | 9% | Effect (K562 [3]): 90%
2 | 2090 µM | 2.3 µM | 0.47 µM | COc1c(C)c2c(c(O)c1CCOP(=O)(O)CP(=O)(O)OCCc1c(O)c3c(c(C)c1OC)COC3=O)C(=O)OC2 | 0.4% | Effect (K562 [6]): 4.4%
3 |  | 0.11 µM | 0.11 µM | NC(=O)c1csc([C@@H]2O[C@H](COP(=O)(O)CP(=O)(O)OC[C@@H]3O[C@H](n4cnc5c(N)ncnc54)[C@@H](O)[C@H]3O)[C@@H](O)[C@H]2O)n1 | 2.4% | Effect (K562 [10]): 35%
4 | 60 µM | 0.66 µM | 0.95 µM | NC(=O)c1cccc(C2OC(COP(=O)(O)CP(=O)(O)OC[C@@H]3OC(n4cnc5c(N)ncnc54)[C@@H](O)[C@H]3O)[C@@H](O)[C@H]2O)c1 (stereo partly specified) | 0.6% | Effect (K562 [11]): 9.5%
5 |  | 0.3 µM | 0.3 µM | NC(=O)c1csc([C@@H]2O[C@H](COP(=O)(O)C(F)(F)P(=O)(O)OC[C@@H]3O[C@H](n4cnc5c(N)ncnc54)[C@@H](O)[C@H]3O)[C@@H](O)[C@H]2O)n1 | 3.4% | Effect (K562 [12]): 48%
6 | 43.2 µM | 0.89 µM | 0.4 µM | COc1c(C)c2c(c(O)c1CCOP(=O)(O)CP(=O)(O)O)C(=O)OC2 | 3.3% | Effect (K562 [13]): 67%
7 |  | 0.04 µM |  | COc1c(C)c2c(c(O)c1C/C=C(\C)CCC(=O)O)C(=O)OC2 [MYCOPHENOLIC ACID] |  | IC50 (K562 [14]): 0.3 µM

The remaining lines, values behind:

Row | Structure (SMILES) | IC50 (K562 [1]) | Ki [2] | Ki [5] | Effect (K562 [4]) | also measured
8 | NC(=O)c1cccc([C@@H]2O[C@H](CO)[C@@H](O)[C@H]2O)c1 | 1.5 µM |  |  |  | NA [7]: inactive; NA [8]: inactive
9 | COc1c(C)c2c(c(O)c1CCOP(=O)(O)CP(=O)(O)OC[C@H]1O[C@@H](n3cnc4c(N)ncnc43)[C@H](O)[C@@H]1O)C(=O)OC2 |  |  |  | 40.9% | Effect (K562 [9]): 65.4%
10 | NC(=O)c1csc([C@H]2O[C@@H](COP(=O)(O)OP(=O)(O)OC[C@H]3O[C@@H](n4cnc5c(N)ncnc54)[C@H](O)[C@@H]3O)[C@H](O)[C@@H]2O)n1 |  |  |  | 2.5% | Effect (K562 [12]): 35%
11 | COc1c(C)c2c(c(O)c1C/C=C(\C)COP(=O)(O)CP(=O)(O)OC[C@@H]1O[C@H](n3cnc4c(N)ncnc43)[C@@H](O)[C@H]1O)C(=O)OC2 | 0.1 µM | 0.52 µM | 0.38 µM | 63.3% | Effect (K562 [15]): 95%
12 | NC(=O)c1csc([C@@H]2O[C@H](CO)[C@@H](O)[C@H]2O)n1 [TIAZOFURIN] |  |  |  | 5.3% | NA [16]: inactive; Effect (K562 [11]): 80%; NA [17]: inactive
